Results reported in ChEMBL document CHEMBL4699573, “Design, Synthesis, and Pharmacological Evaluation of Analogues Derived from the PLEV Tetrapeptide as Protein-Protein Interaction Modulators of Voltage-Gated Sodium Channel 1.6” (J Med Chem, 2020).
Residues, ends and D or L forms follow the SMILES beside them. *: point of attachment. Adamantane1carbonyl = O=C(C12CC3CC(CC(C3)C1)C2)*; OtBu = CC(C)(C)O*

Legend:
[1] = molecular target: T1, Sodium channel protein type 8 subunit alpha (Homo sapiens, UniProt Q9UQD0); experiment: Binding affinity to human recombinant Nav1.6 C-terminal domain expressed in Escherichia coli BL21 assessed as assessed as induction of protein denaturation by measuring change in melting temperature at 10 uM by fluorescent dye based thermal shift assay; conditions: filed as modulator, dose 50.0 µM
T1 sequence (Q9UQD0 whole entry, looked up, the tested form may be a part): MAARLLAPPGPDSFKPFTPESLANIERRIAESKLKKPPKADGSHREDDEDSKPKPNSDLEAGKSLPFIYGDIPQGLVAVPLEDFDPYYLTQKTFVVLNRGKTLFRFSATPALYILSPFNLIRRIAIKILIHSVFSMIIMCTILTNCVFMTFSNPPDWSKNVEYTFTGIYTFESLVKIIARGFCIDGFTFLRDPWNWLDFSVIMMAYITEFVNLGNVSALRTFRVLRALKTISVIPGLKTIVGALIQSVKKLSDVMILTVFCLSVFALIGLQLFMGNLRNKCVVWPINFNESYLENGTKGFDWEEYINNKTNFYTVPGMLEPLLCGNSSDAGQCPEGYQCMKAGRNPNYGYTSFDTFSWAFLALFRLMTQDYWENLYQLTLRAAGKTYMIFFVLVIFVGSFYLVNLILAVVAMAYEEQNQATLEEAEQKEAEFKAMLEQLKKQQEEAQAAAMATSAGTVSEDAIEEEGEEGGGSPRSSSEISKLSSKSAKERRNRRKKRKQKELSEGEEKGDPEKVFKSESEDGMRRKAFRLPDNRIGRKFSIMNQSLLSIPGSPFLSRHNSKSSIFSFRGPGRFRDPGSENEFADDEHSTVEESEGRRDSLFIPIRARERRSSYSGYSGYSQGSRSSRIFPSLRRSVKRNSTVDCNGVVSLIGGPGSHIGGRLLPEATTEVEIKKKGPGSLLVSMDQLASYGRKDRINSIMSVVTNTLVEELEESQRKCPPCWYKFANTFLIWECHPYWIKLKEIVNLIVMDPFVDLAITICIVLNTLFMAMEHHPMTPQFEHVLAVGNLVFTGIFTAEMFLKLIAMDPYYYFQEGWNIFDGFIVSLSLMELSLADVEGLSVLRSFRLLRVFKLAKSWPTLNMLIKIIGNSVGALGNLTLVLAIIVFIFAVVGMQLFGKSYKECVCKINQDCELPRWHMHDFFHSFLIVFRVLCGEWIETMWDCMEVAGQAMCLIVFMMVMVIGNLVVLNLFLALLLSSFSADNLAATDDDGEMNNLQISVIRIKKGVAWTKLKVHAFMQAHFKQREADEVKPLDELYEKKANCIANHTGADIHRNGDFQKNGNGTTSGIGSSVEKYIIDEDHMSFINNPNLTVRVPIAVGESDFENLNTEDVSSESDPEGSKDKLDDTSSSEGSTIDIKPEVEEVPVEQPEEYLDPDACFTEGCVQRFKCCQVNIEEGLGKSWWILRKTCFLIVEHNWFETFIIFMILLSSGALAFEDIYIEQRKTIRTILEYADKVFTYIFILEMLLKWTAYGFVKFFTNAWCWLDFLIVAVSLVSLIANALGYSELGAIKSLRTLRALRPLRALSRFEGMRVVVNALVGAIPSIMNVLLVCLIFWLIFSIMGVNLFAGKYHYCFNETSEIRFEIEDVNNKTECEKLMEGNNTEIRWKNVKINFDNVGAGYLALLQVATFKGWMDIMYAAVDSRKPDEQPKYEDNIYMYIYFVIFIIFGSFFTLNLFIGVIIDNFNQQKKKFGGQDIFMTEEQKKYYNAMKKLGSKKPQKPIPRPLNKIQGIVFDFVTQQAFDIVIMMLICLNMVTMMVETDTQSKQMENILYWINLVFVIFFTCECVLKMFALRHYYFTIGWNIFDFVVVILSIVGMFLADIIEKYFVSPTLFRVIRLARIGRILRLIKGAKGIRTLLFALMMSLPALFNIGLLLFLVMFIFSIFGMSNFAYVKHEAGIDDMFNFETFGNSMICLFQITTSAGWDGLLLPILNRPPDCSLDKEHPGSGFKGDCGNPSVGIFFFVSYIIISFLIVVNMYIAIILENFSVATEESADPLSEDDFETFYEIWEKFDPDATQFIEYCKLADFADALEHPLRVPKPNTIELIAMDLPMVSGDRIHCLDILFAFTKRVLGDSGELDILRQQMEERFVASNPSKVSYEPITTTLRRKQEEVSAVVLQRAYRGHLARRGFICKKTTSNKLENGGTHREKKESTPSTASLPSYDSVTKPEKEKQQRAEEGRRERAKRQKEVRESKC

HEK293 [2] = experiment: Cytotoxicity against HEK293 cells assessed as reduction in cell viability measured after 18 hrs by celltiter-blue assay; conditions: human, hek293, 18 h
[3] = molecular target: T2, Fibroblast growth factor 14 (Homo sapiens) (UniProt Q92915); experiment: Binding affinity to human recombinant FGF14 expressed in Escherichia coli BL21 assessed as association rate constant by SPR analysis; conditions: filed as modulator
T2 sequence (whole entry): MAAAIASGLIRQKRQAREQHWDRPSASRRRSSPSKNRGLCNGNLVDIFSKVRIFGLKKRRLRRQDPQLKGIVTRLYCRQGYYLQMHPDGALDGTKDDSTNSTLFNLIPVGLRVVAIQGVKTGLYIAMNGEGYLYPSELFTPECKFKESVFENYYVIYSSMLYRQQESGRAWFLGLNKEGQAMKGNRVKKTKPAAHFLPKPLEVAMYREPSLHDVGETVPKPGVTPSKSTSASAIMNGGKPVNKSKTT
Summary of the method: (§1)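 Biacore T100 runs with FGF14 (17,896 RU) or Nav1.6 C-tail (6,800 RU) amine-coupled on CM5 at pH 5.5. Compounds at 0.195–200 μM in PBS, 0.005% Tween-20, 2% DMSO; 50 μL/min at 25 °C. 120 s association, 150 s dissociation, DMSO calibration, blank subtraction. Rates from a Langmuir 1:1 fit; KD averages the kinetic and steady-state values. At least duplicate experiments.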

[4] = Modulation of recombinant human FGF141b (1 to 252 residues)-recombinant human Nav1.6 C-terminal tail (1763 to 1976 residues) protein-protein interaction expressed in HEK293 cells measured at 2 mins interval for 20 mins by split-luciferase complementation assay; type: cell-based
Summary of the method: (§2)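 Double-stable HEK293 line expressing CLuc-FGF14 and CD4-Nav1.6-C-tail-NLuc, kept on G418 and puromycin. Cells seeded for 24 h, then given compound for 1 h in serum-free, phenol red-free DMEM/F12 with a final 0.5% DMSO: 50 μM for screening, 0.25–100 μM over eight concentrations for dose-response; n = 4. D-luciferin added and read every 2 min for 20 min at 37 °C. Peak luminescence expressed as percent of per-plate DMSO mean (n = 32). IC50 from four-parameter nonlinear fit. At least 3 experiments.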

[5] = molecular target: T2, Fibroblast growth factor 14 (Homo sapiens); experiment: Binding affinity to human recombinant FGF14 expressed in Escherichia coli BL21 assessed as assessed as induction of protein denaturation by measuring change in melting temperature at 50 uM by fluorescent dye based thermal shift assay; conditions: filed as modulator
[6] = molecular target: T3, Fibroblast growth factor 14/SCN8A (Homo sapiens) (UniProt Q9UQD0+Q92915); experiment: (§3) Modulation of recombinant human Nav1.6 C-terminal tail (1763 to 1976 residues)-FGF14 (64 to 252 residues) protein-protein interaction expressed in HEK293 cells assessed as long-term inactivation at depolarization cycle 2 at 10 uM incubated for 30 mins by cell patch clamp electrophysiology assay (reference value: 1 +/- 0.02); type: cell-based; conditions: filed as modulator
T3 sequence (Q9UQD0 whole entry, looked up, one chain of several, the tested form may be a part): as the sequence (Q9UQD0 whole entry, looked up, the tested form may be a part) above
Summary of the method: (§4)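 HEK-Nav1.6 cells transiently transfected with FGF14 using Lipofectamine 2000, then exposed at least 30 min to 10 μM compound or 0.1% DMSO in the pH 7.3 HEPES extracellular solution. Whole-cell patch clamp with Cs-methanesulfonate internal solution, 70–80% capacitance and series-resistance compensation. Test steps from −100 to +60 mV. Student's t-test used.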

[7] = molecular target: T1, Sodium channel protein type 8 subunit alpha; experiment: Modulation of recombinant human Nav1.6 C-terminal tail (1763 to 1976 residues) expressed in HEK293 cells assessed as steady state half inactivation voltage at 10 uM incubated for 30 mins by whole cell patch clamp electrophysiology assay (reference value: -62 +/- 1.3 mV); type: cell-based
Summary of the method: (§5)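 Stable HEK-Nav1.6 cells without FGF14, incubated at least 30 min in extracellular solution (mM: 140 NaCl, 3 KCl, 1 MgCl2, 1 CaCl2, 10 HEPES, 10 glucose, pH 7.3) with compound (10 or 30 μM) or 0.1% DMSO. Whole-cell recording with Cs-methanesulfonate/EGTA/NaCl/HEPES pipette solution, 70–80% compensation. Steps −100 to +60 mV; tau measured at −10 mV. Student's t-test.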

[8] = molecular target: T3, Fibroblast growth factor 14/SCN8A (Homo sapiens); experiment: as §3, with “half activation voltage” for “long-term inactivation at depolarization cycle 2”, “value: -21.4 +/-” for “value:”, “mv)” for “+/- 0.02)”; type: cell-based; summary of the method: as §4
[9] = molecular target: T4, Fibroblast growth factor 14 (Homo sapiens, UniProt Q92915); experiment: Binding affinity to human recombinant FGF14 expressed in Escherichia coli BL21 assessed as dissociation constant by SPR analysis; summary of the method: as §1
T4 sequence (Q92915 whole entry): T2 sequence (whole entry)

[10] = molecular target: T3, Fibroblast growth factor 14/SCN8A (Homo sapiens); experiment: as §3, with “as peak current density” for “as long-term inactivation at depolarization cycle 2”, “by whole” for “by”, “value: -19.3” for “value: 1”, “+/- 1.3)” for “+/- 0.02)”; type: cell-based; summary of the method: as §4
[11] = molecular target: T3, Fibroblast growth factor 14/SCN8A (Homo sapiens); experiment: as §3, with “cycle 3” for “cycle 2”, “value: 0.99” for “value: 1”, “+/- 0.04)” for “+/- 0.02)”; type: cell-based; conditions: filed as modulator; summary of the method: as §4
[12] = molecular target: T1, Sodium channel protein type 8 subunit alpha; experiment: Modulation of recombinant human Nav1.6 C-terminal tail (1763 to 1976 residues) expressed in HEK293 cells assessed as peak current density at 30 uM incubated for 30 mins by whole cell patch clamp electrophysiology assay (reference value: -50.1 +/- 3.1 pA/pF); type: cell-based; summary of the method: as §5
HEK293 [13] = experiment: Modulation of recombinant human FGF141b (1 to 252 residues)-recombinant human Nav1.6 C-terminal tail (1763 to 1976 residues) protein-protein interaction expressed in HEK293 cells measured at 2 mins interval for 20 mins by split-luciferase complementation assay relative to control; type: cell-based; conditions: filed as modulator, time min 2-20; summary of the method: as §2

Compound: COC(=O)[C@@H](NC(=O)[C@H](CCC(=O)OC(C)(C)C)NC(=O)[C@H](CC(C)C)NC(=O)[C@@H]1CCCN1C(=O)C12CC3CC(CC(C3)C1)C2)C(C)C (Adamantane1carbonyl-PLE(OtBu)V-OMe)
- ΔTm [1]: -4.64 °C
- Activity (HEK293 [2]): Non-Toxic
- K [3]: 4.66 10^3/M/s
- IC50 [4]: 20.4 µM
- ΔTm [5]: -2.27 °C
- Activity [6]: 0.86
- Activity [7]: -55.2 mV
- Activity [8]: -21.6 mV
- Kd [9]: 4.05 µM
- Activity [10]: -38.8 pA/pF
- Activity [11]: 0.81
- Activity [12]: -17.9 pA/pF
- Efficacy (HEK293 [13]): 96.1%
